Measurements taken from ChEMBL document CHEMBL1955761, “Privileged scaffolds or promiscuous binders: a comparative study on rhodanines and related heterocycles in medicinal chemistry” (J Med Chem, 2012).
Activity calls are given as the source filed them.

Experiments:
Escherichia coli [1] = assay: Inhibition of Escherichia coli MurA using PEP as substrate assessed as inorganic phosphate release at 25 uM preincubated for 10 mins measured after 60 mins […]
Prothrombin (Bos taurus) = Prothrombin (Bos taurus) (UniProt P00735); assay: Inhibition of bovine plasma thrombin using Boc-Val-Pro-Arg-AMC as substrate at 25 uM preincubated for 15 mins measured after 10 mins by fluorimetric assay
Summary of the method: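 Purchased bovine plasma thrombin at 10 nM final, preincubated 15 min with 25 μM inhibitor; reaction started with 50 μM substrate. Buffer 50 mM Tris-HCl pH 7.5, 150 mM NaCl, 0.05% Tween 20. Triplicate, averaged.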

Dengue virus = assay: Inhibition of Dengue virus NS2B-NS3 protease using Abz-NleKRRS-3-(NO2)Y as substrate at 50 uM preincubated for 15 mins measured every sec for 15 mins by fluorimetric analysis
Escherichia coli [2] = assay: Inhibition of Escherichia coli MetAP at 10 uM after 15 mins by fluorescence analysis

Row | inhibition (Escherichia coli [1]) | inhibition (Prothrombin (Bos taurus)) | inhibition (Dengue virus) | inhibition (Escherichia coli [2]) | SMILES
1 | 10% | 15% | 28% | 18% | COc1ccccc1/C=C1\NC(=S)NC1=O
2 | 11% | 17% | 45% | inactive | C/C(=C1/SC(=S)NC1=O)c1cccs1
3 | 20% | 24% | 60% | inactive | O=C1NC(=S)S/C1=C\c1sccc1Br
4 | inactive | 12% | 27% | inactive | O=C1NC(=O)/C(=C/c2cccc(O)c2)N1
5 | 22% | 20% | 41% | 15% | O=C1NC(=S)N/C1=C\c1ccc(Cl)cc1Cl
6 | 57% | 30% | 29% | 83% | O=C1NC(=S)N/C1=C\c1cnc[nH]1
7 | 43% | 28% | 47% | inactive | O=C1NC(=S)S/C1=C\c1sccc1Cl
8 | 16% | 22% | 50% | inactive | Cn1cc(/C=C2\NC(=S)NC2=O)c2ccccc21
9 | 78% | 37% | 44% | 90% | O=C1NC(=O)/C(=C/c2ccc(O)c(O)c2)S1
10 | inactive | inactive | 15% | inactive | O=C1NC(=O)/C(=C/c2ccc(Cl)cc2Cl)N1
11 | 25% | 11% | 17% | 10% | COc1cccc(/C=C2\SC(=O)NC2=O)c1
12 | inactive | 15% | 36% | inactive | O=C1NC(=O)/C(=C/c2c[nH]c3ccccc23)N1
13 | 29% | 23% | inactive | 18% | C/C(=C1/NC(=S)NC1=O)c1ccc(F)cc1
14 | 18% | 27% | 45% | 12% | Cn1cc(/C=C2\SC(=S)NC2=O)c2ccccc21
15 | inactive | inactive | 11% | inactive | CC(=O)n1cc(/C=C2\SC(=O)NC2=O)c2ccccc21
16 | 10% | inactive | 18% | 17% | CCCC/C=C/C1SC(=S)NC1=O (stereo not given)
17 | inactive | 29% | 50% | inactive | COc1ccc(/C=C2\SC(=S)NC2=O)cc1OC
18 | 100% | inactive | 38% | 17% | O=C1NC(=O)/C(=C/c2ccccc2)N1
19 | 22% | 14% | 46% | inactive | O=C1NC(=S)N/C1=C\c1ccco1
20 | inactive | 10% | 24% | 10% | COc1ccc(/C=C2\NC(=O)NC2=O)cc1
21 | inactive | 16% | 13% | inactive | O=C1NC(=O)/C(=C/c2sccc2Br)N1
22 | inactive | inactive | 12% | inactive | O=C1NC(=O)/C(=C/c2c(F)c(F)c(F)c(F)c2F)S1
23 | inactive | inactive | inactive | 13% | O=C1NC(=O)/C(=C/c2ccc([N+](=O)[O-])cc2)S1
24 | 12% | 11% | 23% | inactive | O=C1NC(=O)/C(=C/c2sccc2Cl)S1
25 | inactive | inactive | inactive | 11% | Cc1ccc(/C=C2\NC(=O)NC2=O)cc1
